Measurements taken from ChEMBL document CHEMBL1145924 (J Med Chem, 2003).
Values joined by “and” are separate entries in the source; they are usually repeats but may differ in a detail not shown here. Equal entries are not always repeated.

What was measured:
Histamine H1 receptor [1] = target: T1, Histamine H1 receptor (Cavia porcellus, UniProt P31389); assay: Effective concentration against histamine H1 receptor in endothelium-Denuded rings of guinea pig Aorta
Histamine H3 receptor = Histamine H3 receptor (Cavia porcellus, UniProt Q9JI35); assay: Tested for Antagonistic activity at histamine H3 receptor in guinea pig ileal longitudinal muscle in the presence of mepyramine at a concentration of 1-3 micro M; assay type: functional; conditions: read-out: pA2 (converted)
Procedure, shortened: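 Field-stimulated ileal longitudinal muscle (15 V, 0.5 ms, 0.1 Hz), 37 °C, mepyramine 1–3 μM throughout. […] Antagonists used only at concentrations not blocking M3 receptors; apparent pA2 from rightward shift.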

Histamine H1 receptor [2] = target: T1, Histamine H1 receptor; assay: Effective concentration against histamine H1 receptor in guinea pig ileum; assay type: tissue-based
Histamine H1 receptor [3] = target: T2, Histamine H1 receptor (Rattus norvegicus, UniProt P31390); assay: (§1) Effective concentration against histamine H1 receptor in rat aorta; assay type: tissue-based
Histamine H1 receptor [4] = target: T2, Histamine H1 receptor; assay: Apparent pA2 value of compound at 50 nM concentration of mepyramine in rat aorta; assay type: functional, tissue-based; conditions: read-out: pA2 (converted)
[5] = target: Histamine H1 receptor (Rattus norvegicus) (UniProt P31390); assay: Maximum response (E max) against H1 receptor in rat aorta; assay type: tissue-based
[6] = target: Histamine H1 receptor (Cavia porcellus) (UniProt P31389); assay: Maximum response (E max) against histamine H1 receptor in guinea pig ileum; assay type: tissue-based
[7] = target: Muscarinic acetylcholine receptor M3 (Cavia porcellus, UniProt Q8VH26); assay: Antagonistic activity for carbachol induced contractions in guinea pig ileum against Muscarinic acetylcholine receptor M3 in the presence of mepyramine at a concentration of 1-3 micro M; assay type: functional, tissue-based; conditions: read-out: pA2 (converted)
[8] = target: Histamine H1 receptor (Cavia porcellus) (UniProt P31389); assay: Maximum response (E max) against H1 receptor in guinea pig ileum; assay type: tissue-based
[9] = target: Histamine H1 receptor (Cavia porcellus) (UniProt P31389); assay: Concentration required for agonistic activity against histamine in guinea pig ileum; assay type: functional, tissue-based
[10] = target: Histamine H1 receptor (Cavia porcellus) (UniProt P31389); assay: (§2) Equilibrium dissociation constant (pKp) against histamine H1 receptor in guinea pig ileum; assay type: functional, tissue-based
Histamine H1 receptor [11] = target: T1, Histamine H1 receptor; assay: Apparent pA2 value of compound at 10 nM concentration of mepyramine in guinea pig aorta
Cavia porcellus [12] = organism: Cavia porcellus; assay: Apparent pA2 value of compound at 3 nM concentration of mepyramine in guinea pig ileum
[13] = target: Histamine H2 receptor (Cavia porcellus) (UniProt P47747); conditions: Cardiac atrium
Cavia porcellus [14] = organism: Cavia porcellus; assay: Apparent pA2 value at 3 nM concentration of mepyramine in guinea pig ileum; assay type: functional; conditions: read-out: pA2 (converted)
[15] = target: Histamine H1 receptor (Cavia porcellus) (UniProt P31389); assay: as §2; assay type: tissue-based
Histamine H1 receptor [16] = target: T1, Histamine H1 receptor; assay: Apparent pA2 value of compound at 10 nM concentration of mepyramine in guinea pig aorta; remark: listed apart in the source
Histamine H1 receptor [17] = target: T1, Histamine H1 receptor; assay: as above; remark: listed apart in the source
[18] = target: Histamine H1 receptor (Cavia porcellus) (UniProt P31389); assay: Maximum response (E max) against Histamine H1 receptor in guinea pig ileum; assay type: tissue-based
Cavia porcellus [19] = organism: Cavia porcellus; assay: Full pA2 value of compound at 2-100 nM concentration of mepyramine in guinea pig ileum; assay type: functional; conditions: read-out: pA2 (converted)
[20] = target: Histamine H1 receptor (Cavia porcellus) (UniProt P31389); assay: Concentration required for agonistic activity against histamine H1 receptor in guinea pig ileum; assay type: functional, tissue-based
Histamine H1 receptor [21] = target: T2, Histamine H1 receptor; assay: as §1
Histamine H2 receptor = Histamine H2 receptor (Cavia porcellus, UniProt P47747); assay: Tested for inhibition of histamine H2 receptor-induced rise in heart rate in guinea pig right atrium in the presence of mepyramine at a concentration of 0.3 micro M; assay type: tissue-based, Cardiac atrium
Cavia porcellus [22] = organism: Cavia porcellus; assay: Apparent pA2 value of compound at 100 nM concentration of mepyramine in guinea pig aorta
Cavia porcellus [23] = organism: Cavia porcellus; assay: Apparent pD2 value of compound at 3 nM concentration of mepyramine in guinea pig ileum; assay type: functional
Cavia porcellus [24] = organism: Cavia porcellus; assay: Full pA2 value of compound at 3-30 nM concentration of mepyramine in guinea pig ileum; assay type: functional; conditions: read-out: pA2 (converted)
Cavia porcellus [25] = organism: Cavia porcellus; assay: tissue or blood; conditions: Ileum, read-out: pA2 (converted)
Cavia porcellus [26] = organism: Cavia porcellus; assay: Apparent pA2 value of compound at 10 nM concentration of mepyramine in guinea pig aorta

Sequence of Histamine H3 receptor (Q9JI35 whole entry): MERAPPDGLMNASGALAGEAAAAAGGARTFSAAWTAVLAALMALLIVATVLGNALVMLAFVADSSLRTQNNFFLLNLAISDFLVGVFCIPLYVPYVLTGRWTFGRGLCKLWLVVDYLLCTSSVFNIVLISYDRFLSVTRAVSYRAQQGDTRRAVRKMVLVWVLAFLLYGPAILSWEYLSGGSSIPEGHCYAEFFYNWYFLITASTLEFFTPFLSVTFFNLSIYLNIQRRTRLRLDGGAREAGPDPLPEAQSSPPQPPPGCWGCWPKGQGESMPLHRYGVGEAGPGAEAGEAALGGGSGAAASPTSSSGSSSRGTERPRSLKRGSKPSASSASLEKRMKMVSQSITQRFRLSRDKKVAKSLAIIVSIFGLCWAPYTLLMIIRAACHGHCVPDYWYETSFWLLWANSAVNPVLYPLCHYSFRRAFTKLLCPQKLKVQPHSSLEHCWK
T1 sequence (P31389 whole entry): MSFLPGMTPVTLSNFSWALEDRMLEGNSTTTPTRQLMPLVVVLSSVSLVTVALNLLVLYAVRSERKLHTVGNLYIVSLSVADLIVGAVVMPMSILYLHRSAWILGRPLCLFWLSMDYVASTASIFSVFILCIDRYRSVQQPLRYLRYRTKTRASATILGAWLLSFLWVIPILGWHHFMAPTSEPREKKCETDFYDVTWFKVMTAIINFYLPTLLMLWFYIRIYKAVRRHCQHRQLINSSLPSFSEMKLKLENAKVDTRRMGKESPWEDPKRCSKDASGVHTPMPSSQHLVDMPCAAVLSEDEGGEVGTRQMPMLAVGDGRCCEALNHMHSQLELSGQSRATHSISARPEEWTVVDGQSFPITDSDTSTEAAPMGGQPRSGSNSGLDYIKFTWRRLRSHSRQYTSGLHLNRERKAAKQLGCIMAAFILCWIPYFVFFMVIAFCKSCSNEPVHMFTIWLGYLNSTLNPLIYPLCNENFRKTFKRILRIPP
Sequence of Histamine H1 receptor (Cavia porcellus) (P31389 whole entry): as above
Sequence of Histamine H2 receptor (Cavia porcellus) (P47747 whole entry): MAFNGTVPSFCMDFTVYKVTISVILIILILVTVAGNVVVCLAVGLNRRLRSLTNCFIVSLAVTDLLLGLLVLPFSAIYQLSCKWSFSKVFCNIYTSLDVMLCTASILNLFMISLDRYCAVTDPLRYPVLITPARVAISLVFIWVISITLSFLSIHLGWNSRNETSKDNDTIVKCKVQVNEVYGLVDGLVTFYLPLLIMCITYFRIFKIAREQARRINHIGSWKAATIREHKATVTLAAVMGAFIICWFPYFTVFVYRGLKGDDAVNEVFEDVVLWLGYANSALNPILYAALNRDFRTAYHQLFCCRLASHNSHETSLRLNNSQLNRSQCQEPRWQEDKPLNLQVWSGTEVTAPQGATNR
T2 sequence (P31390 whole entry): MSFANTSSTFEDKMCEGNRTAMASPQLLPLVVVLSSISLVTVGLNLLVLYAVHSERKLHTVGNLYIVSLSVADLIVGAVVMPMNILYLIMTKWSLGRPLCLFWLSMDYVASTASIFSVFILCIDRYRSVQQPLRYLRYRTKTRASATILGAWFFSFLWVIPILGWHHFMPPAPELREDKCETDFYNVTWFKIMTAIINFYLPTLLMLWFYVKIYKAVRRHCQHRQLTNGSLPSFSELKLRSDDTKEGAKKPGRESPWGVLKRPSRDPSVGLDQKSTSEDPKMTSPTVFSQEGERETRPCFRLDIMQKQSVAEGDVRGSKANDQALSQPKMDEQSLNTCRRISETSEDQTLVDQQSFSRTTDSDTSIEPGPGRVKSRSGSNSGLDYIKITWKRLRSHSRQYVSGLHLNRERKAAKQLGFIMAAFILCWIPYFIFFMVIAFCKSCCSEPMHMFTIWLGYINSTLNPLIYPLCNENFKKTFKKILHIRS
Sequence of Histamine H1 receptor (Rattus norvegicus) (P31390 whole entry): as above
Sequence of Muscarinic acetylcholine receptor M3 (Q8VH26 whole entry): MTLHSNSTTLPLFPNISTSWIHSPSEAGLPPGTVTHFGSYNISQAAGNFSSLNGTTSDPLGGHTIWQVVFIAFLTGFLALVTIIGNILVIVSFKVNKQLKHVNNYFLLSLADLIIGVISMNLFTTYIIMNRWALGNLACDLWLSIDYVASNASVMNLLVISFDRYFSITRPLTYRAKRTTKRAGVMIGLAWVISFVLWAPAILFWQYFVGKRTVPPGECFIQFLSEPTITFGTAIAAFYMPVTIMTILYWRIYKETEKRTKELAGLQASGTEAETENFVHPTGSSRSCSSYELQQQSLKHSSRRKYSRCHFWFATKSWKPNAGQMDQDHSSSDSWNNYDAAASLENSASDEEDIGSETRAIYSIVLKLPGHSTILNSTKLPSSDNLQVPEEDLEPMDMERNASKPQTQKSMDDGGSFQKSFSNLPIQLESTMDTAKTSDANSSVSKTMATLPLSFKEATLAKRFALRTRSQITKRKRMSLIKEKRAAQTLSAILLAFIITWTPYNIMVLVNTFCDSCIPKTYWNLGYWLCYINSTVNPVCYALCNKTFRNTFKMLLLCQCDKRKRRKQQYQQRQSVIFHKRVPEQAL
Sequence of Histamine H2 receptor (P47747 whole entry): as the sequence (P47747 whole entry) above

SMILES | EC50 (Histamine H1 receptor [1]) | Kb (Histamine H3 receptor) | EC50 (Histamine H1 receptor [2]) | Emax [6] | Kb [7] | Concentration [9] | pD2 [13] | Kb (Cavia porcellus [14]) | pKp [15] | further results
c1ccc(C(CCc2nc(CCNCCc3ccccn3)c[nH]2)c2ccccc2)cc1 | 81.3 nM | > 501 nM | 21.4 nM | 92% | 5010 nM | 10 µM | 4.37 | – | – | EC50 (Histamine H1 receptor [3]): 525 nM; Kb (Histamine H1 receptor [4]): 10.5 nM; Emax [5]: 59%; Emax [8]: 92%; pKp [10]: 7.15; Kb (Histamine H1 receptor [11]): 4.37 nM; Kb (Cavia porcellus [12]): 1.74 nM
c1ccc(C(CCc2nc(CCNCCc3ccncc3)c[nH]2)c2ccccc2)cc1 | – | > 501 nM | 115 nM | 78% | 1000 nM | 10 µM | 4.37 | 1.48 nM | 6.02 | –
c1ccc(C(CCc2nc(CCNCCCCCc3ccccn3)c[nH]2)c2ccccc2)cc1 | – | > 316 nM | 15.5 nM | 83% | 513 nM | 3 µM | 5.02 | 1.82 nM | 6.74 | –
c1ccc(C(CCc2nc(CCNCCc3cccnc3)c[nH]2)c2ccccc2)cc1 | 83.2 nM | > 501 nM | 77.6 nM | 64% | 7080 nM | 10 µM | 4.62 | 0.851 nM | 6.52 | Emax [8]: 64%; Kb (Histamine H1 receptor [16]): 3.24 nM
CNCCc1cnc(CCC(c2ccccc2)c2ccccc2)[nH]1 | 39.8 nM | – | – | – | – | – | – | – | – | –
c1ccc(C(CCc2nc(CCNCCc3cnc[nH]3)c[nH]2)c2ccccc2)cc1 | 9.77 nM | > 1000 nM | 5.5 nM | – | 4790 nM | – | – | – | 7.67 | Kb (Histamine H1 receptor [17]): 3.24 nM; Emax [18]: 96%; Kb (Cavia porcellus [19]): 1.48 nM; Kb (Histamine H1 receptor [4]): 9.55 nM; Emax [5]: 56%; Emax [8]: 96%; Concentration [20]: 0.1 µM; EC50 (Histamine H1 receptor [21]): 295 nM; EC50 (Histamine H2 receptor): 10000 nM
c1ccc(C(CCc2nc(CCNCCCc3ccccn3)c[nH]2)c2ccccc2)cc1 | – | > 316 nM | 21.4 nM | – | 457 nM | 3 µM | 4.96 | – | 7.13 | Emax [8]: 80%; Kb (Cavia porcellus [12]): 1.66 nM
c1ccc(C(CCc2nc(CCNCCCCc3c[nH]cn3)c[nH]2)c2ccccc2)cc1 | – | 10.2 nM | 123 nM | 86% | 417 nM | 10 µM | 4.12 | – | 6.17 | Kb (Cavia porcellus [12]): 1.7 nM
c1ccc(C(CCc2nc(CCNCCCc3c[nH]cn3)c[nH]2)c2ccccc2)cc1 | – | 123 nM | 13.5 nM | 95% | 776 nM | 0.1 µM | 3.92 | 1.86 nM | 7.14 | –
CNCCc1c[nH]c(CCC(c2ccccc2)c2ccccc2)n1 | – | – | – | – | – | – | – | – | 6.45 | Kb (Cavia porcellus [22]): 1.78 nM
c1ccc(C(CCc2nc(CCNCCCc3ccncc3)c[nH]2)c2ccccc2)cc1 | – | – | 269 nM | 48% | – | 10 µM | 4.36 | – | 5.69 | pD2 (Cavia porcellus [23]): 8.49
c1ccc(C(CCc2nc(CCNCCCCc3cccnc3)c[nH]2)c2ccccc2)cc1 | – | – | 13.5 nM | 88% | – | 3 µM | 4.77 | 1.7 nM | 6.88 | –
c1ccc(C(CCc2nc(CCNCCCCc3ccccn3)c[nH]2)c2ccccc2)cc1 | 14.1 nM | > 501 nM | 6.92 nM | 89% | 741 nM | 3 µM | 4.78 | – | 7.45 | Kb (Histamine H1 receptor [4]): 6.17 nM; Kb (Cavia porcellus [24]): 0.661 nM; Emax [5]: 65%; Emax [8]: 89%; EC50 (Histamine H1 receptor [21]): 240 nM; Kb (Histamine H1 receptor [11]): 1.62 nM
c1ccc(C(CCc2nc(CCNCCCCCc3ccncc3)c[nH]2)c2ccccc2)cc1 | – | – | 95.5 nM | 57% | – | 10 µM | 4.12 | – | 5.9 | pD2 (Cavia porcellus [23]): 8.63
NCCc1c[nH]cn1 [HISTAMINE] | – | – | – | – | – | – | – | – | – | Kb (Cavia porcellus [25]): 0.851 nM
c1ccc(C(CCc2nc(CCNCCCc3cccnc3)c[nH]2)c2ccccc2)cc1 | – | – | 117 nM | 48% | – | 10 µM | 4.05 | 1.82 nM | 6.18 | –
NCCc1cnc(CCC(c2ccccc2)c2ccccc2)[nH]1 | 158 nM | – | – | – | – | – | – | – | – | –
c1ccc(C(CCc2nc(CCNCCCCc3ccncc3)c[nH]2)c2ccccc2)cc1 | – | – | 24 nM | 84% | – | 10 µM | 4.59 | 1.12 nM | 6.56 | –
NCCc1c[nH]c(CCC(c2ccccc2)c2ccccc2)n1 | – | – | – | 100% and 84% | – | – | – | – | 6.04 | Kb (Cavia porcellus [26]): 0.977 nM; Emax [5]: 50%; Concentration [20]: 3 µM
c1ccc(C(CCc2nc(CCNCCCCCc3cccnc3)c[nH]2)c2ccccc2)cc1 | – | > 316 nM | 26.3 nM | 84% | 562 nM | 3 µM | 5.25 | 1.48 nM | 6.61 | –
